Source: PubChem BioAssay
Active and inactive are the calls of the source.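 The calls were made as follows, unless noted: active = inhibition above 20% together with a positive visual image hit; inconclusive = visual image hit but inhibition not above 20%; inactive = no visual image hit.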

Assays:
[1] = inhibitors of TNFa-induced NFkB p65 translocation, primary screen, imaging, HUVEC, MLSMR starter and 10KST1 sets (AID 438); conditions: HUVEC TNFa-induced p65 nuclear translocation; cell count: measured here: nuclei count (cytotoxicity indicator), at 2.08 µM; inhibition: at 2 µM, stronger effect = higher value, 0% TNFa-plus-vehicle, 100% no-TNFa wells;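 also: compound added about 3h40 before a 20 min TNFalpha stimulation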;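 as to inhibition: signal is the nuclear over cytoplasmic p65 intensity ratio per well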
[2] = inhibitors of E-selectin induction by TNFa, primary screen, imaging, HUVEC, immunofluorescence, MLSMR starter and 10KST1 sets (AID 487;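 active = visually confirmed hit in the image check and inhibition above 20%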;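 as to inhibition: signal is fraction of cell area covered by stained E-selectin grains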;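 as to nuclei count: 100% = median nuclei count of all wells on the same plate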); conditions: HUVEC TNFalpha-induced E-selectin immunofluorescence imaging, at 2 µM; inhibition: stronger effect = higher value; nuclei count: measured here: cell number, toxicity
[3] = DUSP6 inhibitors restoring Erk phosphorylation by chemical complementation, primary imaging in DUSP6-transfected HeLa (AID 609;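 active = compounds giving at least 50% inhibition in the cell-based MKP-3 phosphatase rescue imaging test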;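 as to inhibition: phospho-Erk level distribution per well compared with pooled transfected vehicle control wells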); conditions: HeLa MKP-3 transfected, phospho-Erk imaging KS statistic, at 10 µM, cells stimulated with TPA for 15 min
[4] = target: Dual specificity protein phosphatase 6 (Homo sapiens) (UniProt Q16828); experiment: as above; conditions: HeLa MKP-3 transfected, phospho-Erk imaging KS statistic; at 10 µM; stronger effect = higher value; cells stimulated with TPA for 15 min
[5] = target: Voltage-gated potassium channel subunit beta-2 (Rattus norvegicus) (UniProt P62483); experiment: KvBeta enzyme negative modulators, primary screen, biochemical, NADPH fluorescence (AID 622;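 active = fluorescence slope higher than the sample average by over 3 SD, cut at about -0.22 in these data, passing the limit was not always enough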;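 also: slope of raw intensity against log time taken from 70 to 1610 s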); conditions: recombinant KvBeta, 4-cyanobenzaldehyde reduction, at 10 µM, stronger effect = higher value
[6] = target: Voltage-gated potassium channel subunit beta-2 (Rattus norvegicus) (UniProt P62483); experiment: KvBeta positive modulators, primary screen, biochemical, NADPH fluorescence (AID 623;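 active = NADPH fluorescence slope more negative than the mean of all samples by about 3 SD, 99.7% confidence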;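 also: fluorescence intensity change per second fitted from 20 to 320 s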); conditions: Recombinant KvBeta, NADPH fluorescence decrease slope, 10 min; at 10 µM; stronger effect = lower value
[7] = target: Muscarinic acetylcholine receptor M4 (Homo sapiens) (UniProt P08173); experiment: compounds altering M4/GIRK thallium flux, either direction, primary screen, M4 allosteric agonist project, cell-based, HEK293 M4/GIRK, BTC-AM (AID 625;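 active = fluorescence slope after compound addition differing from the mean of all tested samples at 99.7% confidence, mostly higher but some lower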;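 also: thallium influx through GIRK channels coupled to M4 in HEK293 cells with BTC-AM dye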); conditions: at 10 µM, actives lie on both sides
In short: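 assay system = HEK293 cells with M4 receptor and GIRK channels | medium = pH 7.3 thallium assay buffer | doses = 10 µM final, single point | timing = cells overnight at 37 °C, BTC-AM loading 1 h, reads 2 min total | signal = BTC-AM fluorescence, 1 Hz kinetic reads | read-out = post-addition slope, 15–24 s, of baseline-normalized fluorescence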

[8] = inhibitors of larval lipid processing in zebrafish, primary screen, whole organism, PED6 fluorescence, gall bladder and intestine (AID 686;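 active = a full or partial loss of lipid-probe fluorescence in the fish gall bladder, intestine or both, judged by eye; inactive = no fluorescence loss, or compound toxic to the fish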;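 also: larvae 5 to 7 days old with five fish per well; signal comes from phospholipase A2 cleavage of quenched PED6 carried via bile; overnight exposure to compound and PED6 before scoring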); conditions: Zebrafish larvae PED6 lipid processing, fluorescence scoring; screened at 20 µM (by protocol)
In short: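 Also added: quenched phospholipase substrate PED6, 100 nM final, ingested by larvae; System: zebrafish larvae, 5-7 d; Quantity: 5 larvae per well; Compound: 20 µM single dose; Schedule: overnight compound and PED6 incubation; Read-out: visual per-well fluorescence inhibition score; Measured by: By-eye fluorescence microscopy; Medium: E3.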

[9] = inhibitors of Chlamydomonas gravitaxis, primary screen, whole organism, Chlamydomonas reinhardtii, WT vs cilia-less mutant, absorbance, 96-well (AID 463189;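 active = inhibition at or above 50% relative to wild type and mutant plate controls; inactive = inhibition below 50%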;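 also: 0% = wild type cc124 cells in DMSO and 100% = ciliumless bld1 mutant cells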); conditions: OD600 absorbance, 2 days, at 10 µM, stronger effect = higher value
[10] = measured here: cell density z-score
[11] = measured here: nuclear c-Myc green intensity z-score
[12] = measured here: nuclear pErk red intensity z-score, stronger effect = higher value

Sequence of Muscarinic acetylcholine receptor M4 (Homo sapiens) (P08173 whole entry, looked up): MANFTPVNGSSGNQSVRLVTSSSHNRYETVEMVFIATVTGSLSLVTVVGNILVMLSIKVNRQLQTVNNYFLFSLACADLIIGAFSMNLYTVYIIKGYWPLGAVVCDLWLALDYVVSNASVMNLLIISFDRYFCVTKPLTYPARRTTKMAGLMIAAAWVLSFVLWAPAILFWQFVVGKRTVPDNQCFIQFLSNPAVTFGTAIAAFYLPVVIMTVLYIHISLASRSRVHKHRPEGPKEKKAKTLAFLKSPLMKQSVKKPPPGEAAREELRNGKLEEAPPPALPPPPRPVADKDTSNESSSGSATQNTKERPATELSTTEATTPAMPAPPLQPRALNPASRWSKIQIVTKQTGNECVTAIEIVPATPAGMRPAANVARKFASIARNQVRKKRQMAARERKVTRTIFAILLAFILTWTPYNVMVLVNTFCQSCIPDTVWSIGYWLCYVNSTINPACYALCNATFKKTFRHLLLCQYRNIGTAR
Sequence of Voltage-gated potassium channel subunit beta-2 (Rattus norvegicus) (P62483 whole entry, looked up): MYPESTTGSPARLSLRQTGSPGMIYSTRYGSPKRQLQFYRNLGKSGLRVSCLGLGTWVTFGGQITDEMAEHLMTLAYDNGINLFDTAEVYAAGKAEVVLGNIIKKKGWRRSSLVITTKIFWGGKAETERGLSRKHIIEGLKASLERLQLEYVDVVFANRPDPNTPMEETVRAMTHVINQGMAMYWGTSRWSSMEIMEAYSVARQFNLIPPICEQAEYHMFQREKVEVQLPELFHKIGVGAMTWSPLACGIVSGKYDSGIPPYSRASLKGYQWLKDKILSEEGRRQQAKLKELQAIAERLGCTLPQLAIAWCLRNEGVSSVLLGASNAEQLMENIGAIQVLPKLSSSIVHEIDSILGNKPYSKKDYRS
Sequence of Dual specificity protein phosphatase 6 (Homo sapiens) (Q16828 whole entry, looked up): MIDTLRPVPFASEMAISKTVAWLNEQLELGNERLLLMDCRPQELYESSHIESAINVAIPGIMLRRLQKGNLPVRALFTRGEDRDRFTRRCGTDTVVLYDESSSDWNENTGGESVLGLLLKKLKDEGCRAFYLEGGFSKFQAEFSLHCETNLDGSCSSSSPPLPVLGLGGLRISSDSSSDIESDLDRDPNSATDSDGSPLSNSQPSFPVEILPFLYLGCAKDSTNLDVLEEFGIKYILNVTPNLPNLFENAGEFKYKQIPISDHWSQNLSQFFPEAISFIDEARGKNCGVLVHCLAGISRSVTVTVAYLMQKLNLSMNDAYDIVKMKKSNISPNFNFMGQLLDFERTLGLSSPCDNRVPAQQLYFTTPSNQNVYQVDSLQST

Row | Structure (SMILES) | cell count [1] | inhibition [1] | inhibition [2] | nuclei count [2] | z-score [3, 10] | z-score [3, 11] | z-score [3, 12] | inhibition [4] | fluorescence slope [5] | NADPH fluorescence slope [6] | fluorescence slope [7] | outcome [8] | inhibition [9]
1 | CCOC(=O)C(C)Oc1ccc2c(C)cc(=O)oc2c1C(C)=O (stereo not given) | 708 | 3.9% (inactive) | -13.3% (inactive) | 198% | -0.905 | 0.873 | 1.56 | 1.98% (inactive) | -0.459 (inactive) | -4.7e-05 (inactive) | 0.00606 (inactive) | inactive | 3.24% (inactive)
2 | CCOC(=O)C1CCCN(c2nc3ccccc3nc2C(C#N)C(=O)OC(C)COC)C1 (stereo not given) | 683 | -5.4% (inactive) | -63% (inactive) | 204% | -1 | 0.049 | 0.811 | -5.81% (inactive) | -0.495 (inactive) | -0.000103 (inactive) | 0.00181 (inactive) | inactive | 23.6% (inactive)
3 | CC(C)c1[nH]c(=O)c(C#N)c2c1CSC(C)(C)C2 | 507 | -14% (inactive) | 4% (inactive) | 89.3% | 0.147 | 0.162 | -0.0562 | 5.35% (inactive) | -0.428 (inactive) | 3.3e-05 (inactive) | 0.0036 (inactive) | inactive | 14% (inactive)
4 | COc1cccc(C2C(C(=O)c3sc(C)nc3C)=C(O)C(=O)N2CCN2CCOCC2)c1OC (stereo not given) | 403 | -3.3% (inactive) | -65.8% (inactive) | 140% | -0.517 | 0.521 | 0.668 | 18.2% (inactive) | -0.47 (inactive) | -0.000114 (inactive) | 0.00521 (inactive) | inactive | 4.67% (inactive)
5 | O=C(c1cc(N2CCCCC2)nc2ccccc12)N1CCOCC1 | 627 | 3.5% (inactive) | -37.7% (inactive) | 159% | -1.1 | 2.14 | 1.42 | -15% (inactive) | -0.422 (inactive) | -1.2e-05 (inactive) | 0.0052 (inactive) | inactive | 1.82% (inactive)
6 | Cn1c(=O)[nH]c(=O)c2c1nc(N1CCN(c3cccc(Cl)c3)CC1)n2CCCc1ccccc1 | 620 | -6% (inactive) | -19.3% (inactive) | 104% | 0.751 | -1.24 | -0.00216 | 24% (inactive) | -0.442 (inactive) | -6.2e-05 (inactive) | 0.0083 (inactive) | inactive | -0.786% (inactive)
7 | Cc1cccc(NC(=O)c2c(C)cc(=O)oc2C)n1 | 522 | -1.7% (inactive) | 26.4% (inactive) | 170% | 0.944 | 0.403 | -0.669 | 7.93% (inactive) | -0.374 (inactive) | -3.7e-05 (inactive) | 0.00509 (inactive) | inactive | -9.96% (inactive)
8 | COc1cccc(NC(=O)C2CC(=O)n3cnnc3S2)c1 (stereo not given) | 518 | -3.8% (inactive) | 12.1% (inactive) | 177% | 0.777 | -1.1 | -0.46 | 35.7% (inactive) | -0.339 (inactive) | -2.8e-05 (inactive) | 0.00822 (inactive) | inactive | 40.5% (inactive)
9 | Cc1cc(C)nc(N(C#N)CN2C(=O)c3ccccc3C2=O)n1 | 629 | 6.2% (inactive) | 26.6% (inactive) | 107% | -0.879 | 0.404 | -0.916 | -9.53% (inactive) | -0.523 (inactive) | -3.9e-05 (inactive) | 0.00446 (inactive) | inactive | 30.7% (inactive)
10 | CCCc1cc(=O)oc2c(CN3CCCC3)c(O)ccc12 | 571 | -10.8% (inactive) | -11.6% (inactive) | 118% | 0.0938 | -0.952 | -1.55 | 0.671% (inactive) | -0.0292 (inactive) | 1.1e-05 (inactive) | 0.0058 (inactive) | inactive | -1.86% (inactive)
11 | O=C(NCCCn1ccnc1)c1cccnc1 | 412 | -1% (inactive) | -143% (inactive) | 187% | -0.692 | 0.968 | -0.483 | 5.65% (inactive) | -0.459 (inactive) | -0.000144 (inactive) | 0.00592 (inactive) | inactive | 0.663% (inactive)
12 | O=C1OC(N2CCN(C/C=C/c3ccccc3)CC2)c2ccccc21 (stereo not given) | 390 | -1.2% (inactive) | -65.2% (inactive) | 168% | 0.231 | -0.597 | 0.38 | 14% (inactive) | -0.458 (inactive) | -0.000109 (inactive) | 0.00426 (inactive) | inactive | 28.9% (inactive)
13 | C/C(=N/n1cnnc1)c1cccnc1 | 541 | 1.3% (inactive) | -130% (inactive) | 140% | 0.514 | -0.833 | -1.29 | 3.42% (inactive) | -0.448 (inactive) | -0.000104 (inactive) | 0.00412 (inactive) | inactive | -7.67% (inactive)
14 | CCOC(=O)c1ccc(NC(=O)COc2ccccc2OC)cc1 | 668 | -1.6% (inactive) | 26.3% (inactive) | 179% | 1.9 | 0.486 | -1.19 | 33.3% (inactive) | -0.465 (inactive) | -0.000105 (inactive) | 0.00666 (inactive) | inactive | -9.5% (inactive)
15 | CNc1oc(-c2cccs2)nc1C#N | 683 | -0.7% (inactive) | -2.1% (inactive) | 144% | 0.965 | 0.294 | 0.102 | 1.63% (inactive) | -0.0289 (inactive) | -2.3e-05 (inactive) | 0.00668 (inactive) | inactive | 7.4% (inactive)
16 | Nc1ccc2c3c(cccc13)CC2 | 400 | -4.5% (inactive) | -74% (inactive) | 108% | 0.938 | 0.125 | -0.141 | 9.37% (inactive) | -0.281 (inactive) | -2.2e-05 (inactive) | 0.00407 (inactive) | inactive | -6.34% (inactive)
17 | COc1ccc(N2CC(=O)N(c3ccc(OC)c(OC)c3)CC2=O)cc1OC | 400 | -5.7% (inactive) | -94.2% (inactive) | 142% | -0.173 | -2.28 | 1.66 | 3.42% (inactive) | -0.477 (inactive) | -5.2e-05 (inactive) | 0.00438 (inactive) | inactive | 18.5% (inactive)
18 | Cc1cc(C)n(-c2c(F)c(F)c(CN3CCCCC3)c(F)c2F)n1 | 557 | 6.8% (inactive) | 29.4% (inactive) | 107% | -0.661 | 0.711 | -1.05 | 17.8% (inactive) | -0.349 (inactive) | 1.9e-06 (inactive) | 0.00483 (inactive) | inactive | 26% (inactive)
19 | CNc1oc(-c2ccccc2Cl)nc1C#N | 368 | 4.3% (inactive) | 23.8% (inactive) | 79.3% | 0.949 | -0.665 | 0.059 | 3.56% (inactive) | -0.594 (inactive) | -4.5e-05 (inactive) | 0.00508 (inactive) | active; weak signal in gallbladder and intestine | 19.9% (inactive)
20 | CCOC(=O)c1c(C)n(C)c2ccc(O)c(CN3CCCCC3)c12 | 616 | 9.7% (inactive) | -7.7% (inactive) | 92.8% | -0.792 | 0.194 | -0.0734 | -15.1% (inactive) | -0.442 (inactive) | -3.9e-05 (inactive) | 0.00334 (inactive) | inactive | 22.8% (inactive)
21 | C=C(C)Cn1c(-c2ccc(OC)cc2)nc2ccccc21 | 377 | 0.8% (inactive) | -113% (inactive) | 157% | -0.296 | -0.903 | 0.627 | -6.86% (inactive) | -0.461 (inactive) | -0.000111 (inactive) | 0.00384 (inactive) | inactive; toxic | 25.6% (inactive)
22 | C=CCN=C(NC#N)SCCc1ccccc1 | 587 | -16.1% (inactive) | 49.5% (inactive) | 161% | -0.943 | 1.91 | -0.167 | -5.62% (inactive) | -0.498 (inactive) | -6.6e-05 (inactive) | 0.00676 (inactive) | inactive | -0.302% (inactive)
23 | OC1(C2(O)CC(c3ccccc3)ON2)CCCCC1 (stereo not given) | 713 | 6.2% (inactive) | -8.5% (inactive) | 141% | 0.0893 | 0.138 | -1.51 | -5.81% (inactive) | -0.444 (inactive) | -3.6e-05 (inactive) | 0.00531 (inactive) | inactive | 0.004% (inactive)
24 | CC(NC(=O)Nc1nnc(C(F)(F)F)s1)(C(F)(F)F)C(F)(F)F | 640 | 3.6% (inactive) | -157% (inactive) | 149% | -0.473 | 0.624 | 0.273 | 1.63% (inactive) | -0.465 (inactive) | -5.5e-05 (inactive) | 0.00252 (inactive) | inactive; toxic | 1.97% (inactive)
25 | COc1ccc2c(c1OC)C(=O)OC2c1c(O)nc(SC)n(-c2ccccc2)c1=O (stereo not given) | 494 | 4.1% (inactive) | -192% (inactive) | 115% | 1.24 | 1.53 | -0.802 | 29.7% (inactive) | -0.39 (inactive) | -6.5e-05 (inactive) | 0.00866 (inactive) | inactive | -18.2% (inactive)
